What was measured:
SK-MEL-28 [1] = experiment: Cytotoxicity against human SK-MEL-28 cells after 48 hrs by SRB assay; assay type: functional, cell-based; settings: Homo sapiens, SK-MEL-28, 48 h; for CC50: read-out: LC50 (the source's name)
How it was run: (§1)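 Cells grown in RPMI 1640 with 10% FBS and penicillin/streptomycin at 37 °C and 5% CO₂, trypsinized, then seeded at 5 × 10³/well. After 18 h drug-free attachment, samples in DMSO/EtOH/PBS (0.5:0.5:99) were added for 48 h continuous exposure. Cells were fixed with cold TCA (1 h, 4 °C) and stained with SRB (10 min). Tris-solubilized stain read at 490 nm. Triplicate wells, mean ± SD; GI₅₀ derived.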

A549 = experiment: Cytotoxicity against human A549 cells after 48 hrs by SRB assay; assay type: functional, cell-based; settings: Homo sapiens, A549, 48 h; how it was run: as §1
HT-29 = experiment: Cytotoxicity against human HT29 cells after 48 hrs by SRB assay; assay type: functional, cell-based; settings: Homo sapiens, HT-29, 48 h; for CC50: read-out: LC50 (the source's name); how it was run: as §1
DU-145 [2] = experiment: Cytotoxicity against human DU145 cells
DU-145 [3] = experiment: Cytotoxicity against human DU145 cells after 48 hrs by SRB assay; assay type: functional, cell-based; settings: Homo sapiens, DU-145, 48 h; for CC50: read-out: LC50 (the source's name); how it was run: as §1
SK-MEL-28 [4] = experiment: Cytotoxicity against human SK-MEL-28 cells
LNCaP = experiment: Cytotoxicity against human LNcaP cells after 48 hrs by SRB assay; assay type: functional; settings: for CC50: read-out: LC50 (the source's name); how it was run: as §1
[5] = Cytotoxicity against human IGROV cells after 48 hrs by SRB assay; assay type: functional; settings: for CC50: read-out: LC50 (the source's name); how it was run: as §1
[6] = Cytotoxicity against human IGROV-ET cells after 48 hrs by SRB assay; assay type: functional; settings: for CC50: read-out: LC50 (the source's name); how it was run: as §1
SK-BR-3 = experiment: Cytotoxicity against human SKBR3 cells after 48 hrs by SRB assay; assay type: functional; settings: SK-BR-3, 48 h; for GI50: read-out: GI50; for CC50: read-out: LC50 (the source's name); how it was run: as §1
K562 = experiment: Cytotoxicity against human K562 cells after 48 hrs by SRB assay; assay type: functional; settings: K562, 48 h; for CC50: read-out: LC50 (the source's name); how it was run: as §1
PANC-1 = experiment: Cytotoxicity against human PANC1 cells after 48 hrs by SRB assay; assay type: functional; settings: PANC-1, 48 h; for CC50: read-out: LC50 (the source's name); how it was run: as §1
LoVo [7] = experiment: Cytotoxicity against human LoVo cells after 48 hrs by SRB assay; assay type: functional; settings: for CC50: read-out: LC50 (the source's name)
LoVo [8] = experiment: Cytotoxicity against human doxorubicin resistant LoVo cells after 48 hrs by SRB assay; assay type: functional; settings: for CC50: read-out: LC50 (the source's name); how it was run: as §1
HeLa = experiment: Cytotoxicity against human HeLa cells after 48 hrs by SRB assay; assay type: functional; settings: for CC50: read-out: LC50 (the source's name); how it was run: as §1
[9] = Cytotoxicity against human HeLa-APL cells after 48 hrs by SRB assay; assay type: functional; how it was run: as §1

Q: Which IC50 (SK-MEL-28 [1]) does the source give for `CC[C@@H](C)[C@@H](NC(=O)[C@H](CCCN)NC(=O)[C@H]1CCCN1C(=O)[C@H](NC(=O)[C@@H](NC(=O)[C@@H](NC(=O)[C@H](NC(=O)CCCC(C)C)C(C)C)[C@@H](C)O)C(C)C)C(C)C)C(=O)N[C@H]1C(=O)N[C@H]([C@H](C)CC)C(=O)N[C@H](C(C)C)C(=O)N[C@@H](Cc2ccccc2)C(=O)N[C@H]([C@@H](C)O)C(=O)N[C@@H](C(C)C)C(=O)O[C@H]1C` here?
A: 11.7 µM

Q: What about the IC50 (A549) of the same molecule?
A: 11.5 µM

Q: And the IC50 (HT-29)?
A: 8.52 µM

Q: What about the IC50 (DU-145 [2]) of the same molecule?
A: 18.4 µM

Q: What does the source list for `C/C=C1\NC(=O)[C@H](Cc2ccccc2)NC(=O)[C@@H](C(C)C)NC(=O)[C@@H]([C@H](C)CC)NC(=O)[C@H](NC(=O)[C@H](NC(=O)[C@H]2CCCN2C(=O)[C@H](NC(=O)[C@@H](NC(=O)[C@@H](NC(=O)[C@H](NC(=O)CCCC(C)C)C(C)C)[C@@H](C)O)C(C)C)C(C)C)[C@H](C)CC)[C@H](C)OC(=O)[C@H](C(C)C)NC1=O`?
A: IC50 (DU-145 [3]): 3.67 µM; IC50 (HT-29): 3.67 µM; IC50 (SK-MEL-28 [4]): 3.67 µM

Q: With `C/C=C1\NC(=O)[C@H](Cc2ccccc2)NC(=O)[C@@H](C(C)C)NC(=O)[C@@H]([C@H](C)CC)NC(=O)[C@H](NC(=O)[C@H](NC(=O)CCCC(C)C)[C@H](C)CC)[C@H](C)OC(=O)[C@H](C(C)C)NC1=O` as the molecule, how does the IC50 (SK-MEL-28 [1]) read?
A: 11.5 µM

Q: What about the IC50 (A549) of the same molecule?
A: 11.5 µM

Q: And the IC50 (HT-29)?
A: 11.5 µM

Q: And the IC50 (DU-145 [2])?
A: 11.5 µM

Q: For `C/C=C1\NC(=O)[C@H](Cc2ccccc2)NC(=O)[C@@H](C(C)C)NC(=O)[C@@H]([C@H](C)CC)NC(=O)[C@H](NC(=O)[C@H](NC(=O)[C@H](CCCNC(=O)CCOCCOCCN)NC(=O)[C@H]2CCCN2C(=O)[C@H](NC(=O)[C@@H](NC(=O)[C@@H](NC(=O)[C@H](NC(=O)CCCC(C)C)C(C)C)[C@@H](C)O)C(C)C)C(C)C)[C@H](C)CC)[C@H](C)OC(=O)[C@H](C(C)C)NC1=O`, which GI50 (DU-145 [3]) is on record?
A: 852 nM

Q: What about the GI50 (DU-145 [3]; read-out: GI50) of the same molecule?
A: 738 nM

Q: What about the CC50 (DU-145 [3]) of the same molecule?
A: 982 nM

Q: What about the CC50 (LNCaP) of the same molecule?
A: 866 nM

Q: What about the GI50 [5] of the same molecule?
A: 134 nM

Q: And the GI50 ([5]; read-out: GI50)?
A: 176 nM

Q: And the CC50 [5]?
A: 262 nM

Q: What about the GI50 [6] of the same molecule?
A: 287 nM

Q: What about the GI50 ([6]; read-out: GI50) of the same molecule?
A: 195 nM

Q: And the CC50 [6]?
A: 510 nM

Q: And the TGI (SK-BR-3)?
A: 235 nM

Q: And the GI50 (SK-BR-3)?
A: 248 nM

Q: What about the CC50 (SK-BR-3) of the same molecule?
A: 111 nM

Q: And the GI50 (SK-MEL-28 [1])?
A: 956 nM

Q: What about the GI50 (SK-MEL-28 [1]; read-out: GI50) of the same molecule?
A: 952 nM

Q: And the CC50 (SK-MEL-28 [1])?
A: 954 nM

Q: And the GI50 (A549)?
A: 595 nM

Q: And the LC50 (A549)?
A: 350 nM

Q: And the GI50 (A549; read-out: GI50)?
A: 4920 nM

Q: What about the CC50 (K562) of the same molecule?
A: 159 nM

Q: And the GI50 (PANC-1)?
A: 1250 nM

Q: And the TGI (PANC-1)?
A: 1060 nM

Q: And the CC50 (PANC-1)?
A: 1600 nM

Q: And the CC50 (HT-29)?
A: 390 nM

Q: What about the CC50 (LoVo [7]) of the same molecule?
A: 301 nM

Q: And the CC50 (LoVo [8])?
A: 29.5 nM

Q: And the GI50 (HeLa)?
A: 711 nM

Q: And the TGI (HeLa)?
A: 942 nM

Q: And the CC50 (HeLa)?
A: 944 nM

Q: What about the GI50 [9] of the same molecule?
A: 515 nM

Q: What about the LC50 (concentration giving 50% net cell kill) [9] of the same molecule?
A: 852 nM

Q: And the TGI [9]?
A: 658 nM

Q: For `C/C=C1\NC(=O)[C@H](Cc2ccccc2)NC(=O)[C@@H](C(C)C)NC(=O)[C@@H]([C@H](C)CC)NC(=O)[C@H](NC(=O)[C@H](NC(=O)[C@H](CCCN)NC(=O)[C@H]2CCCN2C(=O)[C@H](NC(=O)[C@@H](NC(=O)[C@@H](NC(=O)[C@H](NC(=O)CC[C@@H](C)[C@H]2CC[C@H]3[C@@H]4CC[C@@H]5C[C@H](OC(=O)C(F)(F)F)CC[C@]5(C)[C@H]4CC[C@]23C)C(C)C)[C@@H](C)OC(=O)C(F)(F)F)C(C)C)C(C)C)[C@H](C)CC)[C@H](C)OC(=O)[C@H](C(C)C)NC1=O`, which GI50 (DU-145 [3]) is on record?
A: 683 nM

Q: What about the GI50 (DU-145 [3]; read-out: GI50) of the same molecule?
A: 698 nM

Q: What about the CC50 (DU-145 [3]) of the same molecule?
A: 663 nM

Q: What about the GI50 (LNCaP) of the same molecule?
A: 729 nM

Q: What about the TGI (LNCaP) of the same molecule?
A: 783 nM

Q: What about the CC50 (LNCaP) of the same molecule?
A: 838 nM

Q: And the GI50 [5]?
A: 384 nM

Q: And the GI50 ([5]; read-out: GI50)?
A: 405 nM

Q: What about the CC50 [5] of the same molecule?
A: 317 nM

Q: What about the GI50 [6] of the same molecule?
A: 700 nM

Q: And the GI50 ([6]; read-out: GI50)?
A: 638 nM

Q: And the CC50 [6]?
A: 2030 nM

Q: What about the TGI (SK-BR-3) of the same molecule?
A: 116 nM

Q: And the GI50 (SK-BR-3)?
A: 78.4 nM

Q: What about the CC50 (SK-BR-3) of the same molecule?
A: 185 nM

Q: And the GI50 (SK-MEL-28 [1])?
A: 158 nM

Q: And the GI50 (SK-MEL-28 [1]; read-out: GI50)?
A: 201 nM

Q: What about the CC50 (SK-MEL-28 [1]) of the same molecule?
A: 124 nM

Q: And the GI50 (A549)?
A: 890 nM

Q: And the LC50 (A549)?
A: 835 nM

Q: And the GI50 (A549; read-out: GI50)?
A: 946 nM

Q: And the GI50 (K562)?
A: 1070 nM

Q: What about the TGI (K562) of the same molecule?
A: 857 nM

Q: And the CC50 (K562)?
A: 1220 nM

Q: And the GI50 (PANC-1)?
A: 1660 nM

Q: And the TGI (PANC-1)?
A: 1370 nM

Q: And the CC50 (PANC-1)?
A: 1370 nM

Q: What about the GI50 (HT-29) of the same molecule?
A: 463 nM

Q: And the TGI (HT-29)?
A: 479 nM

Q: And the CC50 (HT-29)?
A: 921 nM

Q: And the GI50 (LoVo [7])?
A: 285 nM

Q: And the TGI (LoVo [7])?
A: 337 nM

Q: What about the CC50 (LoVo [7]) of the same molecule?
A: 614 nM

Q: And the GI50 (LoVo [8])?
A: 336 nM

Q: What about the TGI (LoVo [8]) of the same molecule?
A: 381 nM

Q: And the CC50 (LoVo [8])?
A: 2110 nM

Q: What about the CC50 (HeLa) of the same molecule?
A: 789 nM

Q: What about the LC50 (concentration giving 50% net cell kill) [9] of the same molecule?
A: 710 nM

— ChEMBL document CHEMBL1156597, “Structure-activity relationship of kahalalide F synthetic analogues” (J Med Chem, 2008)
